71 compounds from ChEMBL document CHEMBL4513216, “Probing the Open Global Health Chemical Diversity Library for Multistage-Active Starting Points for Next-Generation Antimalarials” (ACS Infect Dis, 2020) can be followed below.

Each structure is given as a SMILES string.

This series can be described thus: Toxicity liver stage against HepG2, at 10uM. The format is cell-based. The arrangement: test concentration 10 uM, cell line HepG2-A16-CD81EGFP. The settings on record: human, HepG2-A16-CD81EGFP cells; read-out: INHIBITION
The procedure, abridged: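 Uninfected HepG2-A16-CD81EGFP cells, 3 × 10^3 per well, 1536-well, plated on prespotted compound at 10 μM final, parasite-free screening media added to match infected plates; puromycin 10 μM positive, DMSO 0.5% negative; run in parallel with 48 h PbLuc assay at 37 °C, 5% CO2; viability by CellTiter-Glo luminescence, normalized to controls.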
Consider `NC(=O)C1CCN(C(=O)Cc2cnc(-c3c(Cl)cccc3Cl)s2)CC1`, for which the cytotoxicity at 10 µM is -2.23%. With `COCCn1cc(CC(=O)Nc2c(C)nn(C)c2C)c2ccccc21` the figure was 1.18%. With `Cc1csc(NC(=O)Cn2nc(C)ccc2=O)n1` the figure was -5.7%; with `CC(C)(CO)CNC(=O)c1ccnn1-c1ccc2ccccn12`, 15.8%; with `COCCN1C(=O)C2(CCC(C(=O)Nc3ccccn3)CC2)N=C1C` (stereo unspecified), 10.7%. Next, `COc1cccc(CN2CCC3(CCN(c4ncc(C)cn4)C3)C2=O)c1` (stereo unspecified): -0.265%; `Cc1ccc(C(=O)N2CC[C@@H]3[C@H]2CCC(=O)N3CC2CC2)o1`: -0.419%; `CN1C(=O)CC(c2cnn(C)c2)C12CCN(C(=O)c1ccc[nH]1)CC2` (stereo unspecified): 6.74%. Take `c1cc(CNCC2Cn3nncc3CO2)cs1` (stereo unspecified): the cytotoxicity at 10 µM was found to be 6.13%. On to `COCc1nc2c(o1)CN(C(=O)NCc1ccccc1)C2`, for which the cytotoxicity at 10 µM was 10.6%.

On to `CC(=O)N1CC2(CCN(C(=O)N(C)C)CC2)c2cc(C)ccc21`, for which the cytotoxicity at 10 µM amounted to 7.7%. With `O=C(NCCCn1cccn1)c1nnc2ccccc2n1` the figure was 0.14%; with `CCN(CC)c1nc(C)cc(C(=O)Nc2cnn(CC)c2)n1`, -16.4%; with `CN1CCN(c2ccc(F)cc2NC(=O)NCCn2ccnc2)CC1`, 1.69%. With `NC(=O)CN1CCCN(C(=O)c2ccc(SC(F)F)cc2)CC1` the figure was -6.08%; with `CN(Cc1cnn(C)c1)C(=O)CCS(=O)(=O)c1ccc2c(c1)OCCO2`, -17%; with `FC(F)Oc1ccc(CN2CCOC3(CCOCC3)C2)cc1Cl`, -6.58%. Consider `COCC1CCCN(CCCc2cccc(OC)c2)C1` (stereo unspecified), for which the cytotoxicity at 10 µM amounted to 2.41%.

In the case of `CCc1sc(C(=O)NC2CC2)cc1C`, the cytotoxicity at 10 µM came to 14.5%.

For `O=C(NCCCn1nc2ccccn2c1=O)NCCC1CCC1`, the cytotoxicity at 10 µM was 5.47%. With `NC(=O)CCC1CCCN(c2ccc3c(Cl)ccnc3c2F)C1` (stereo unspecified) the figure was 29.6%; with `CCc1nnc2n1CC(CNCC1CCCC1)CC2` (stereo unspecified), -3.98%. Take `Cn1cc(NC(=O)Nc2cccc3cccnc23)ccc1=O`: the cytotoxicity at 10 µM was -9.22%. On to `CN1CCN(C(=O)c2occc2CN2C(=O)Cc3ccccc32)CC1`, for which the cytotoxicity at 10 µM is -1.89%. Next, `CC(C)c1noc(C(C)S(=O)(=O)CC(=O)N2CCCC2)n1` (stereo unspecified): 4.23%. For `CS(=O)(=O)Cc1ccc(C(=O)Nc2ccc3c(c2)C(=O)NC3)cc1`, the cytotoxicity at 10 µM was 10.8%. Next, `CC(C)c1noc(CCNC(=O)N2CCSC(C(C)C)C2)n1` (stereo unspecified): -2.65%; `CC(C)Sc1ccc(C(C)NC(=O)CNS(C)(=O)=O)cc1` (stereo unspecified): 3.92%; `CCc1cnc(CNC(=O)N2CCCC(C(=O)NC)C2)s1` (stereo unspecified): 19.8%. With `CC(CCc1ccccc1)N1CCC(C(=O)Nc2cnccn2)CC1` (stereo unspecified) the figure was 13.2%. As to `CCS(=O)(=O)N(C)CCCNC(=O)c1cc(Cl)cc2cccnc12`, the cytotoxicity at 10 µM amounted to 15%. Next, `CC(NC(=O)NCc1cccnc1N(C)C)c1cccs1` (stereo unspecified): 1.76%. As for `O=C(CN1CCSCC1c1ccccc1)N1CCCC1` (stereo unspecified), the cytotoxicity at 10 µM was 7.34%. Regarding `O=C(c1cc[nH]n1)N1CCCC1C1CCN(Cc2ccccc2)CC1` (stereo unspecified), the cytotoxicity at 10 µM came out at 1.98%. In the case of `COc1cccc2c1OCC(Cc1cc(C(N)=O)ccn1)C2` (stereo unspecified), the cytotoxicity at 10 µM came out at 5.83%. Next, `CCc1oc(C(=O)NCCSc2ncn[nH]2)cc1CN1CCCC1`: -5.25%; `COCCn1cnnc1Cn1ccnc1-c1ccoc1`: -2.66%. With `Cc1cc(F)ccc1N1CCC(N2C[C@@H](CN(C)C)[C@@H](CO)C2)CC1` the figure was -12.1%; with `CCn1ccnc1C1CCN(c2ncnc3ccsc23)CC1`, 5.31%; with `Cc1cnccc1CN(C)C(=O)C(C)(C)NC(=O)c1cccs1`, 6.89%.

As for `COc1ncc(CN2CC[C@@](C)(O)[C@H](Oc3cccc(F)c3)C2)cn1`, the cytotoxicity at 10 µM stood at 1.68%. With `O=C(NC1CCN(C2CC2)CC1)N1CCN(c2cnccn2)CC1` the figure was -6.97%.

Regarding `Cc1noc(C)c1CCC(=O)N1CCCN(CC(N)=O)CC1`, the cytotoxicity at 10 µM was -12.4%. For the compound `O=C(CN1CCCC(Cn2cncn2)C1)NCCC1=CCCCC1` (stereo unspecified), the cytotoxicity at 10 µM is -3.33%.

For `COc1ccccc1OCCNC1CCCN(Cc2noc(C)n2)C1` (stereo unspecified), the cytotoxicity at 10 µM is -19.1%. With `CCN(Cc1ccc2c(c1)OCO2)C(=O)Cn1cccnc1=O` the figure was -2.27%.

Take `CCN(Cc1ccc2c(c1)OCCO2)C(=O)Cn1cccnc1=O`: the cytotoxicity at 10 µM is -5.1%. With `CCc1nc(CN2CCCN(Cc3nnc(C4CC4)o3)CC2)no1` the figure was -9.26%; with `O=C(c1ccc2c(c1)OCCO2)N1CCCC(n2ccnc2)C1` (stereo unspecified), -16.3%; with `Cc1cc(C)n(CC2CCCN2Cc2nc(N)c3ccccc3n2)n1` (stereo unspecified), -11.7%. Consider `Cc1cnn(CC2CCCN2Cc2noc(C3CC3)n2)c1` (stereo unspecified), for which the cytotoxicity at 10 µM was -17.3%.

Regarding `Cc1cc(C)cc(OCCN2CCn3c(C)nnc3C2)c1`, the cytotoxicity at 10 µM is -9.08%. As for `CC(C)c1cc(NC(=O)c2ccc(C(=O)NC(C)(C)C)cc2)[nH]n1`, the cytotoxicity at 10 µM was -0.164%.

With `Cn1ccc(CN2CCC(c3ccccc3)CC2)cc1=O`, the cytotoxicity at 10 µM is -6.46%. Next, `Cc1cc(C(=O)N2CCCCC2C)ccc1NCCCO` (stereo unspecified): -4.35%; `CCc1nc(CN2CCCN(C(=O)C(C)n3cncn3)CC2)cs1` (stereo unspecified): -7.26%; `COc1cc(S(=O)(=O)N2CCCc3ccccc32)cc(C(=O)O)c1OC`: 1.8%.

For `Cc1cnn(CC2CCCCN2CCCS(N)(=O)=O)c1` (stereo unspecified), the cytotoxicity at 10 µM turned out to be 4.02%.

For the compound `CC(C)Oc1ncccc1CNC(=O)c1ccco1`, the cytotoxicity at 10 µM amounted to 1.32%. Next, `CCN1CCN(C2CCN(Cc3nc4ccccc4o3)CC2)C1=O`: 5.61%.

For the compound `Cc1cnn(CCNCC(=O)NCC2(c3ccccc3)CCC2)c1`, the cytotoxicity at 10 µM was determined as 5.87%.

As for `CN(Cc1ccncc1)C1COC2(CCN(c3ncc(F)cn3)CC2)C1` (stereo unspecified), the cytotoxicity at 10 µM was 6.95%. With `Fc1cnc(N2CC[C@@H]3OC(COCc4cccnc4)CC[C@@H]32)nc1` (stereo partly specified) the figure was 9.94%; with `O=C(c1ccccc1)N1CCO[C@@H]2CN(c3cnccn3)C[C@@H]2C1`, 0.442%. Next, `CC(C)N1[C@@H](C(=O)NCCN(C)C)C[C@H]2CN(c3ncccn3)C[C@H]21`: 8.73%; `COCCN1CCO[C@@H]2CN(C(=O)COc3ccc(C)cc3)C[C@@H]2C1`: -0.572%.

For the compound `COCC1CC2(CCN(CC3CC3)CC2)CN1Cc1csc(C)n1` (stereo unspecified), the cytotoxicity at 10 µM was 4.26%. Next, `Cn1ccc(CN2CCC3(CC2)CC(Nc2ccccn2)CO3)n1` (stereo unspecified): -1.19%. With `CCC1=N[C@@]2(CC[C@@H]3CN(Cc4ccccc4C)C[C@@H]32)C(=O)N1` the figure was 8.4%; with `O=S1(=O)NC(=CSCc2ccccc2)Nc2ccccc21`, 0.603%. In the case of `Cc1cc(C(=O)N2C[C@@H]3CC[C@H]2CN(C(=O)c2ccncc2)C3)cs1`, the cytotoxicity at 10 µM is -2.56%.
